Data published in paper PMC5600292 (Biochimica et biophysica acta, 2017).

Assays:
Format in all cases: biochemical
[1] = molecular target: human recombinant thrombin wild-type (WT) (Homo sapiens, UniProt P00734); assay: HPLC-based kinetic assay of thrombin-catalyzed hydrolysis of FXIII; settings: WT IIa, pH 7.4, 25 °C, average of at least three independent experiments ± SEM; for Km / kcat: SEM
Outline: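 Recombinant human thrombin hydrolysed acetylated, amidated FXIII (28–41) activation peptides with V, L, F, W or Y at position 34 (final 75–2500 µM). Reactions ran at 25 °C in 50 mM H3PO4, 100 mM NaCl, 0.1% PEG, pH 7.4, with 6 nM–1 µM thrombin, and kept <17% hydrolysis in 30 min. Timed aliquots were quenched with 12.5% H3PO4. The (28–37) product was quantified by C18 RP-HPLC against calibration curves, giving initial velocities. These were fit to V = Vmax/(1 + Km/[S]), and kcat came from thrombin concentration. Runs were in triplicate.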

[2] = molecular target: human recombinant thrombin W60dA (Homo sapiens, UniProt P00734, W413A); assay: HPLC-based kinetic assay of FXIII AP hydrolysis, W60dA thrombin; settings: W60dA IIa, pH 7.4, 25 °C, average of at least three independent experiments ± SEM
Outline: (§1)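 Synthetic Ac-/-NH2 FXIII (28–41) AP peptides (V34, L34, F34, W34, Y34) were used at 75–2500 µM final in 50 mM H3PO4, 100 mM NaCl, 0.1% PEG, pH 7.4, 25 °C. Recombinant human thrombin (6 nM–1 µM) started the reaction; aliquots were quenched with 12.5% H3PO4, keeping hydrolysis below 17% in 30 min. The (28–37) product was quantified by RP-HPLC against calibration curves. Initial velocities were fitted to V = Vmax/(1+Km/[S]), kcat taken from thrombin concentration, in triplicate.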

[3] = molecular target: human recombinant thrombin L99A (Homo sapiens, UniProt P00734, L459A); assay: HPLC-based kinetic assay of FXIII AP hydrolysis, L99A thrombin; settings: for kcat/Km / Km / kcat: L99A IIa, HPLC assay, pH 7.4, 25 °C, average of at least three independent experiments ± SEM; for Km / kcat: SEM
Outline: as §1

[4] = molecular target: human recombinant thrombin I174A (Homo sapiens, UniProt P00734, I542A); assay: HPLC-based kinetic assay of FXIII AP hydrolysis, I174A thrombin; settings: for kcat/Km / Km / kcat: I174A IIa, HPLC assay, pH 7.4, 25 °C, average of at least three independent experiments ± SEM; for Km / kcat: SEM
Outline: as §1

[5] = molecular target: human recombinant thrombin W215A (Homo sapiens, UniProt P00734, W590A); assay: HPLC-based kinetic assay of FXIII AP hydrolysis, W215A thrombin
Outline: as §1

[6] = molecular target: human recombinant thrombin W215A/E217A (WE) (Homo sapiens, UniProt P00734, E592A/W590A); assay: HPLC-based kinetic assay of FXIII AP hydrolysis, W215A/E217A
Outline: as §1

[7] = tested on: WT recombinant human thrombin; assay: Gel electrophoresis; settings: 1 µM FXIII variant, 30 nM thrombin, 37°C
Outline: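 Full-length FXIII-A V34X variants were expressed GST-tagged in E. coli BL21(DE3) Gold by auto-induction, then freed from the tag by on-column PreScission digestion. 1 µM variant was incubated with 30 nM WT recombinant human thrombin at 37°C. Aliquots were taken at 1–30 min, quenched with 6 µM PPACK plus reducing buffer, and frozen at −80°C. Samples ran on 8% SDS-PAGE with Coomassie stain; densitometry followed the 83 kDa intact and 79 kDa cleaved bands.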

[8] = W215A IIa, HPLC assay, pH 7.4, 25 °C, average of at least three independent experiments ± SEM, SEM
[9] = WE (W215A/E217A) IIa, HPLC assay, pH 7.4, 25 °C, average of at least three independent experiments ± SEM, SEM

## Ac-TVELQGWVPRGVNL-NH2 [FXIII (28–41) W34 AP]
[1]
  kcat/Km: 12000 ± 1200 M⁻¹ s⁻¹
  Km: 637 ± 56 µM
  kcat: 7.62 ± 0.3 s⁻¹
[2]
  kcat/Km: 1200 ± 120 M⁻¹ s⁻¹
[2]; SEM
  Km: 976 ± 89 µM
  kcat: 1.21 ± 0.05 s⁻¹
[3]
  kcat/Km: 3200 ± 490 M⁻¹ s⁻¹
  Km: 719 ± 97 µM
  kcat: 2.3 ± 0.17 s⁻¹
[3]; L99A thrombin, current work
  fold decrease in kcat relative to WT thrombin: 3 fold
[4]
  kcat/Km: 54000 ± 5500 M⁻¹ s⁻¹
  Km: 256 ± 24 µM
  kcat: 13.9 ± 0.52 s⁻¹
[4]; I174A thrombin, current work
  fold increase in kcat relative to WT thrombin: 2 fold
  fold increase in kcat/Km relative to WT thrombin: 4.5 fold
[5]; W215A IIa, HPLC assay, pH 7.4, 25 °C, average of at least three independent experiments ± SEM
  kcat/Km: 5600 ± 340 M⁻¹ s⁻¹
[5]; [8]
  Km: 1030 ± 57 µM
  kcat: 5.76 ± 0.14 s⁻¹
[5]; W215A thrombin, current work
  fold decrease in Km over WT thrombin: 2 fold
[6]; WE (W215A/E217A) IIa, HPLC assay, pH 7.4, 25 °C, average of at least three independent experiments ± SEM
  kcat/Km: 270 ± 35 M⁻¹ s⁻¹
[6]; [9]
  Km: 1280 ± 161 µM
  kcat: 0.35 ± 0.03 s⁻¹
[6]; WE thrombin, current work
  fold decrease in Km over WT thrombin: 2 fold

## Ac-TVELQGYVPRGVNL-NH2 [FXIII (28–41) Y34 AP]
[1]
  kcat/Km: 4600 ± 900 M⁻¹ s⁻¹
  Km: 484 ± 88 µM
  kcat: 2.23 ± 0.18 s⁻¹
[3]
  kcat/Km: 39000 ± 9800 M⁻¹ s⁻¹
  Km: 347 ± 80 µM
  kcat: 13.5 ± 1.4 s⁻¹
[4]
  kcat/Km: 3300 ± 2000 M⁻¹ s⁻¹
  Km: 349 ± 120 µM
  kcat: 1.17 ± 0.16 s⁻¹
[4]; I174A thrombin, current work
  fold decrease in Km relative to WT thrombin: 1.4 fold
  fold decrease in kcat relative to WT thrombin: 2 fold

B1: FXIII V34: full-length recombinant FXIII-A V34 expressed in E. coli (protein, UniProt P00488 1-732, looked up)
chain: MSETSRTAFGGRRAVPPNNSNAAEDDLPTVELQGVVPRGVNLQEFLNVTSVHLFKERWDTNKVDHHTDKYENNKLIVRRGQSFYVQIDFSRPYDPRRDLFRVEYVIGRYPQENKGTYIPVPIVSELQSGKWGAKIVMREDRSVRLSIQSSPKCIVGKFRMYVAVWTPYGVLRTSRNPETDTYILFNPWCEDDAVYLDNEKEREEYVLNDIGVIFYGEVNDIKTRSWSYGQFEDGILDTCLYVMDRAQMDLSGRGNPIKVSRVGSAMVNAKDDEGVLVGSWDNIYAYGVPPSAWTGSVDILLEYRSSENPVRYGQCWVFAGVFNTFLRCLGIPARIVTNYFSAHDNDANLQMDIFLEEDGNVNSKLTKDSVWNYHCWNEAWMTRPDLPVGFGGWQAVDSTPQENSDGMYRCGPASVQAIKHGHVCFQFDAPFVFAEVNSDLIYITAKKDGTHVVENVDATHIGKLIVTKQIGGDGMMDITDTYKFQEGQEEERLALETALMYGAKKPLNTEGVMKSRSNVDMDFEVENAVLGKDFKLSITFRNNSHNRYTITAYLSANITFYTGVPKAEFKKETFDVTLEPLSFKKEAVLIQAGEYMGQLLEQASLHFFVTARINETRDVLAKQKSTVLTIPEIIIKVRGTQVVGSDMTVTVEFTNPLKETLRNVWVHLDGPGVTRPMKKMFREIRPNSTVQWEEVCRPWVSGHRKLIASMSSDSLRHVYGELDVQIQRRPSM
modifications: full-length
[7]; SDS-PAGE
  time at which cleavage started to be visible: 2 min
[7]; SDS-PAGE densitometry
  cleavage of full-length FXIII by thrombin at 10 min: 50%
  time to full cleavage of full-length FXIII: ~30 min
